According to ChEMBL document CHEMBL2385063, “Identification of 2-(2-(1-naphthoyl)-8-fluoro-3,4-dihydro-1H-pyrido[4,3-b]indol-5(2H)-yl)acetic acid (setipiprant/ACT-129968), a potent, selective, and orally bioavailable chemoattractant receptor-homologous molecule expressed on Th2 cells (CRTH2) antagonist” (J Med Chem, 2013):
Active and inactive are the calls of the source. The rule behind the calls is not given here.

Key:
[1] = biological target: Prostaglandin E2 receptor EP4 subtype (Homo sapiens, UniProt P35408); assay: Inhibition of beta-arrestin binding to recombinant human prostanoid EP4 receptor expressed in HEK293 cell membranes by beta-lactamase complementation assay
Prostaglandin E2 receptor EP4 subtype, sequence (P35408 whole entry): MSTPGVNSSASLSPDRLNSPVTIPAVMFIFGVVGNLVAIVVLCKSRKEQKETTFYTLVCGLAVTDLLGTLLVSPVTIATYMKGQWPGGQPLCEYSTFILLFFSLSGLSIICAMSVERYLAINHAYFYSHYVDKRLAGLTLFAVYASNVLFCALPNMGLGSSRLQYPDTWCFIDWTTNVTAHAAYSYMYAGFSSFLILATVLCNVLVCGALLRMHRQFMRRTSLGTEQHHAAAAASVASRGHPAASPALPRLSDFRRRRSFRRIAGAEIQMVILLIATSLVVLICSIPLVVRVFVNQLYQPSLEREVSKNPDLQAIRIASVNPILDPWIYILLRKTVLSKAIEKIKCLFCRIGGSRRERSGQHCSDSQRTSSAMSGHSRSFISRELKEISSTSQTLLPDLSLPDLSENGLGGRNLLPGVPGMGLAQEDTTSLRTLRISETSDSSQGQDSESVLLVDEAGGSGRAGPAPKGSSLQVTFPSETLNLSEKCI

[2] = Protein binding in plasma (unknown origin); type: ADME, cell-free; details: read-out: PPB
[3] = biological target: T1, Prostaglandin G/H synthase 1 (Ovis aries, UniProt P05979); assay: Antagonist activity at ovine COX-1
T1 sequence (P05979 whole entry): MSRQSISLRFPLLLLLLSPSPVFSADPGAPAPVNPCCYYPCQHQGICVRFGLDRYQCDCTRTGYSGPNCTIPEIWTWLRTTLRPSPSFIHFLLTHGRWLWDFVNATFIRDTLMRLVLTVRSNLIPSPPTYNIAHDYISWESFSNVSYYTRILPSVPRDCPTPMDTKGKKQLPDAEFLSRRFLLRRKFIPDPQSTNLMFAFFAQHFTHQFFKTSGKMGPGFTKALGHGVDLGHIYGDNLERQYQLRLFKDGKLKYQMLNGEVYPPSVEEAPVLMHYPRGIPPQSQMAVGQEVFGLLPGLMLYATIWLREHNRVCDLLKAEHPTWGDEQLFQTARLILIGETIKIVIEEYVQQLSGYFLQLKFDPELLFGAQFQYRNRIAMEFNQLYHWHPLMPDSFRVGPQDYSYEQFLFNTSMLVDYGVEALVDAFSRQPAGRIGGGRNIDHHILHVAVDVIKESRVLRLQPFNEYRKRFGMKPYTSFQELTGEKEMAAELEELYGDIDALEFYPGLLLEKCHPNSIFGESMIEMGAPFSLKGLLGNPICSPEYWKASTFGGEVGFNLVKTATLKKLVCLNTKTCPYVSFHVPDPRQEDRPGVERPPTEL

[4] = biological target: T2, Prostaglandin D2 receptor 2 (Mus musculus) (UniProt Q9Z2J6); assay: Antagonist activity at mouse CRTH2 receptor assessed as inhibition of calcium flux by cell-based FLIPR assay; type: functional
T2 sequence (whole entry): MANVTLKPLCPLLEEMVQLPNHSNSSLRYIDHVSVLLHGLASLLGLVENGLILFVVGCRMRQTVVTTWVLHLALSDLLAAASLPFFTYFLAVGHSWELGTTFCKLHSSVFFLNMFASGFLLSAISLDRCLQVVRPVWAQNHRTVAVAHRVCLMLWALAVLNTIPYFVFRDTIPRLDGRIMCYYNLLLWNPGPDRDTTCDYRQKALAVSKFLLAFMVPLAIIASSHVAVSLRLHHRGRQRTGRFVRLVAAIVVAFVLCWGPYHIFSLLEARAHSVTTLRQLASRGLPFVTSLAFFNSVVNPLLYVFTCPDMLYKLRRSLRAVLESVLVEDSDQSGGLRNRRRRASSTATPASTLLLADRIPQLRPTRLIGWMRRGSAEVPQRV

Homo sapiens = species: Homo sapiens; assay: Selectivity factor, ratio of IC50 for recombinant human prostanoid DP1 receptor to IC50 for recombinant human CRTH2 receptor
Procedure, shortened: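 hDP₁ IC₅₀ came from competitive [³H]PGD₂ binding on CHO cells stably overexpressing recombinant hDP₁. hCRTh2 IC₅₀ came from [³H]PGD₂ (2.5 nM) displacement on membranes of HEK-293 cells stably expressing hCRTh2, incubated 90 min at room temperature, filtered and counted. f_Sel = IC₅₀(hDP₁)/IC₅₀(hCRTh2).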

[5] = biological target: T3, Prostaglandin E2 receptor EP1 subtype (Homo sapiens, UniProt P34995); assay: Antagonist activity at human prostanoid EP1 receptor expressed in CHOK1 cells assessed as inhibition of PGE2-induced calcium flux after 60 mins by FLIPR assay; type: functional, cell-based, CHO-K1
T3 sequence (P34995 whole entry): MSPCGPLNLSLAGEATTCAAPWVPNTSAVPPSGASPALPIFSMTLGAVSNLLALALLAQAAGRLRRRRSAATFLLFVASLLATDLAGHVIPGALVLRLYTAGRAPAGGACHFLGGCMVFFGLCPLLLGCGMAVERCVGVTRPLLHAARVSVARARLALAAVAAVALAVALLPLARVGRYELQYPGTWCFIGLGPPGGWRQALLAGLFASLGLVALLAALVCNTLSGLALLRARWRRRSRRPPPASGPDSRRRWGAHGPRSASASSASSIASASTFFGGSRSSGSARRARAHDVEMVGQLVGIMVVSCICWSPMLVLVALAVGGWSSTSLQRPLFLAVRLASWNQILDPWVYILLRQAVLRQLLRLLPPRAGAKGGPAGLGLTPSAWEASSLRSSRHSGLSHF

[6] = biological target: T4, Prostaglandin D2 receptor 2 (Homo sapiens, UniProt Q9Y5Y4); assay: Displacement of [3H]PGD2 from recombinant human CRTH2 receptor expressed in HEK293 cell membranes after 90 mins by scintillation counting analysis in presence of human serum albumin
T4 sequence (Q9Y5Y4 whole entry): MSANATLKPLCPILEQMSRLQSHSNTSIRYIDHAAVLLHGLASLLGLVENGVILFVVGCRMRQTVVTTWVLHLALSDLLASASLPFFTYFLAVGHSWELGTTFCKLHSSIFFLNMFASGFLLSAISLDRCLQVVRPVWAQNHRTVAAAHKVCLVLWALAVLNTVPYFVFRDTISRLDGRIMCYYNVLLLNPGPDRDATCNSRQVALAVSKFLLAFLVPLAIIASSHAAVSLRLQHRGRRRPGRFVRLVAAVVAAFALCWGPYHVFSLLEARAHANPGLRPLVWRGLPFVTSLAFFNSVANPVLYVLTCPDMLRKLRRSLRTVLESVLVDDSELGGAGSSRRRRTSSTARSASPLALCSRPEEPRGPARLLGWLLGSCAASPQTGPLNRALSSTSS
Procedure, shortened: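 Same hCRTH2 HEK293 membrane [3H]PGD2 (2.5 nM) displacement, 90 min at room temperature, with 0.5% human serum albumin added to the assay buffer; scintillation counting.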

[7] = biological target: T5, G-protein coupled receptor (Canis lupus familiaris) (UniProt Q2A652); assay: Antagonist activity at dog CRTH2 receptor assessed as inhibition of calcium flux by cell-based FLIPR assay; type: functional
T5 sequence (whole entry): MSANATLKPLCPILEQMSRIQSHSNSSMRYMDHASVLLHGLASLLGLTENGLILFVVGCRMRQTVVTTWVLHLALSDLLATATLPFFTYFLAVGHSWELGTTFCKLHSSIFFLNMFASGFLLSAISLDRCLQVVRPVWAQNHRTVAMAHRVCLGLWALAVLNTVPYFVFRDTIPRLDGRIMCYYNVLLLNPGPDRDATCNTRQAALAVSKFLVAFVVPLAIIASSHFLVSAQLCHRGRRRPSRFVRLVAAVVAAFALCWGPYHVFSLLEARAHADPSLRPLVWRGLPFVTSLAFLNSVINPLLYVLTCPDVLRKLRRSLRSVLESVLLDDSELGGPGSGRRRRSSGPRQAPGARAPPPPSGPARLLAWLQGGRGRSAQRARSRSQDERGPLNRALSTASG

[8] = biological target: T4, Prostaglandin D2 receptor 2; assay: Displacement of [3H]PGD2 from recombinant human CRTH2 receptor expressed in HEK293 cell membranes after 90 mins by scintillation counting analysis
Procedure, shortened: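 Membranes from HEK293 cells expressing hCRTH2 (80 μg protein/well) in Tris pH 7.4 buffer with NaCl, EDTA, 0.1% BSA were incubated with 2.5 nM [3H]PGD2 for 90 min at room temperature. Nonspecific binding was defined with 10 μM PGD2. Samples were filtered on PEI-soaked GF/C and read by scintillation counting.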

Row | IC50 [1] [nM] | fraction unbound [2] | IC50 [3] [nM] | inhibition [4] | Ratio IC50 (Homo sapiens) | IC50 [5] [nM] | IC50 [6] [nM] | inhibition [7] | IC50 [8] [nM] | SMILES
1 | > 10000 | < 0.03 | > 10000 | Active | 200 | > 25000 | 70 | Active | 11 | O=C(O)Cn1c2c(c3cc(C(F)(F)F)ccc31)CN(C(=O)c1cccc3ccccc13)CC2
2 | > 10000 | < 0.03 | > 10000 | Active | > 2500 | > 25000 | 180 | Active | 4 | O=C(O)Cn1c2c(c3cc(F)ccc31)CN(C(=O)Cc1cccc3ccccc13)CC2
